Test results published in ChEMBL document CHEMBL3784921, “Mimicking of Arginine by Functionalized N(ω)-Carbamoylated Arginine As a New Broadly Applicable Approach to Labeled Bioactive Peptides: High Affinity Angiotensin, Neuropeptide Y, Neuropeptide FF, and Neurotensin Receptor Ligands As Examples” (J Med Chem, 2016).
pEC50, pIC50, pKi: −log10 of the molar value. Blank lines part the entries; values can stand above or below the molecule they belong to. *1 amine or outer side, *2 acyl side, *3 side chain or, on linkers, in order; H or OH if unused. Where a SMILES comes first, the peptide text is derived from it. Bridges are numbered along the chain shown (N, C = ends). Roman numbers before positions name the chains, in order. [ ]: non-standard residue; d: D form. X1 = CCC(=O)NCCCCNC(=O)/N=C(\N)NCCC[C@H](N[*:1])C(=O)[*:2]; X6 = CCC(=O)NCCCCNC(=O)/N=C(/N)NCCC[C@H](N[*:1])C(=O)[*:2]; X4 = NCCOCCOCCNC(=O)/N=C(/N)NCCC[C@H](N[*:1])C(=O)[*:2]; X2 = NCCCCNC(=O)/N=C(\N)NCCC[C@H](N[*:1])C(=O)[*:2]; X7 = NCCCCNC(=O)/N=C(/N)NCCC[C@H](N[*:1])C(=O)[*:2]; Suberoyl = O=C(CCCCCCC(=O)[*:2])[*:1]

How the values were obtained:
[1] = molecular target: Neurotensin receptor type 1 (Homo sapiens, UniProt P30989); test: Displacement of [3H]-{Nomega-[N-(4-propanoylaminobutyl)aminocarbonyl]}Arg-Arg-ProTyr-Ile-Leu-OH Tris(hydrotrifluoroacetate) from NTSR1 in human HT-29 cells after 2 hrs by liquid scintillation counting; assay type: cell-based
Sequence of Neurotensin receptor type 1 (P30989 whole entry): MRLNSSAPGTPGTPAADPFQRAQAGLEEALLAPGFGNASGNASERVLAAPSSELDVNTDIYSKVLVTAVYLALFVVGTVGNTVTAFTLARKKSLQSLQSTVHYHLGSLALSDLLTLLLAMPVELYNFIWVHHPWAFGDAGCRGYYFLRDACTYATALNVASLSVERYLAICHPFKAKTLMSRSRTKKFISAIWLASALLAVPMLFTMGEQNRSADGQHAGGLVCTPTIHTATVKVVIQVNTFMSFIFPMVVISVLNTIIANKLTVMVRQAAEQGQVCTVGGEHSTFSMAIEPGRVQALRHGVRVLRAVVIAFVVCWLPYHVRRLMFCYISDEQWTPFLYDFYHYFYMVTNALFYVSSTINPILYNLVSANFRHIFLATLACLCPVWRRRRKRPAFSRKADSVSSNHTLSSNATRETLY

[2] = molecular target: Neuropeptide Y receptor type 4 (Homo sapiens, UniProt P50391); test: Displacement of S0586[K4]hpp from human NPY4 receptor expressed in CHO cells co-expressing Gqi5-mtAEQ by flow cytometric analysis; assay type: cell-based
Sequence of Neuropeptide Y receptor type 4 (P50391 whole entry): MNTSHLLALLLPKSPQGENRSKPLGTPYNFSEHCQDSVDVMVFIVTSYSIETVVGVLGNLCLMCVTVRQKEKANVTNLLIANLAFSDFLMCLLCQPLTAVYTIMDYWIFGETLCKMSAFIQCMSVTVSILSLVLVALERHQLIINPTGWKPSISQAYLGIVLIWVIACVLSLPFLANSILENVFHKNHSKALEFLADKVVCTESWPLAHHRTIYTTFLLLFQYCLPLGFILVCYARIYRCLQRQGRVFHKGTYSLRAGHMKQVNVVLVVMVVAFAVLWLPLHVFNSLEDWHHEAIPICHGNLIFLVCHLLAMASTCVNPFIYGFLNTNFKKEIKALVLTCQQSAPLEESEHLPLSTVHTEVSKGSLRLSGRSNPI

[3] = Chemical stability of compound at 200 uM at pH 7 at 21 degC after 24 to 48 hrs by reversed-phase HPLC analysis; assay type: physicochemical; conditions: buffer, pH 7, 200 µM
Method in brief: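 Peptide incubated in phosphate buffer (PBS), pH 7.0, 21 °C, for 24 or 48 h. Remaining intact peptide assessed by reversed-phase HPLC chromatograms.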

[4] = molecular target: Neuropeptide FF receptor 2 (Homo sapiens, UniProt Q9Y5X5); test: Displacement of [3H]EYE from human NPFF2 receptor expressed in CHO cell membranes after 1 hr by liquid scintillation spectrophotometric counting
Sequence of Neuropeptide FF receptor 2 (Q9Y5X5 whole entry): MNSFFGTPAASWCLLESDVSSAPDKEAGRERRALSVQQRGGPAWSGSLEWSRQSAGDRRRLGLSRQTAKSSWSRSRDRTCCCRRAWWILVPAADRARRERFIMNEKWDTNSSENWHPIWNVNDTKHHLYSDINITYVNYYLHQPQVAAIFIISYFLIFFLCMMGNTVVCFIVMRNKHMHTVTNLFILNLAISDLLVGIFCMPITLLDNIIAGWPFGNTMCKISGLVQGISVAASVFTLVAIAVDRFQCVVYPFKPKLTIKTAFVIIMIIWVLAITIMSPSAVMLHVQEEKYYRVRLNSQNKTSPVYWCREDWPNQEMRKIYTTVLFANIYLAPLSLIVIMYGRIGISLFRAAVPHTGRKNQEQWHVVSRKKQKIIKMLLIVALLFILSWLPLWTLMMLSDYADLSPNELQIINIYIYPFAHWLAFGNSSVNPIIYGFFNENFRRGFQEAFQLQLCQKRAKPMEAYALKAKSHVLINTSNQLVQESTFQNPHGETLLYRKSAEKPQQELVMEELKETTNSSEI

[5] = Drug degradation in human HT-29 cells at 50 uM after 2 hrs by reversed-phase HPLC analysis; assay type: ADME, cell-based; conditions: read-out: Drug degradation
Method in brief: (§1)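 Stability tested under binding-assay conditions for up to 6 h: AT1 ligands with CHO-hAT1 cells and NTSR1 ligands with HT-29 cells. Samples analysed by reversed-phase HPLC chromatography.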

[6] = molecular target: T1, Type-1 angiotensin II receptor (Homo sapiens, UniProt P30556); test: Agonist activity at human AT1 receptor transfected in CHO cells co-expressing Galpha16-mtAEQ assessed as induction of intracellular Ca2+ mobilization by bioluminescence assay; assay type: functional, cell-based
T1 sequence (P30556 whole entry): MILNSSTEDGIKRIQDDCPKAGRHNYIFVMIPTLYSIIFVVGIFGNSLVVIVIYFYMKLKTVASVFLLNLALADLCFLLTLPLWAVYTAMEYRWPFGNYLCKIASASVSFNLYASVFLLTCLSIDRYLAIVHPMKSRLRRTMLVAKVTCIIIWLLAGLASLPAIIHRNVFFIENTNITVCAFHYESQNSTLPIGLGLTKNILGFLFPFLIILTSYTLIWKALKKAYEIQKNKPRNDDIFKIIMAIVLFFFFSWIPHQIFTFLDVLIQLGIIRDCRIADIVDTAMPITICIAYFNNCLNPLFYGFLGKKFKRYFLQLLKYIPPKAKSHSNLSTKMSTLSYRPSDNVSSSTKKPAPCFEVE

[7] = molecular target: T1, Type-1 angiotensin II receptor; test: Displacement of [3H]-Asp-{Nomega-[N-(4-propanoylaminobutyl)aminocarbonyl]}Arg-ValTyr-Ile-His-Pro-Phe-OH Tris(hydrotrifluoroacetate) from human AT1 receptor transfected in CHO cells co-expressing Galpha16-mtAEQ after 2 hrs by liquid scintillation counting; assay type: cell-based
[8] = Drug degradation in CHO cells expressing human AT1 receptor at 50 uM after 2 hrs by reversed-phase HPLC analysis; assay type: ADME, cell-based, Cricetulus griseus; conditions: chinese hamster, read-out: Drug degradation; method in brief: as §1

- pIC50 [1]: 8.50
- pKi [1]: 8.96
SMILES: COc1cccc(OC)c1-c1cc(C(=O)NC2(C(=O)O)C3CC4CC(C3)CC2C4)nn1-c1ccc(C(=O)N(C)CCCN(C)C)cc1C(C)C (stereo not given)

- pKi [1]: 9.44
SMILES: CC[C@H](C)[C@H](NC(=O)[C@H](Cc1ccc(O)cc1)NC(=O)[C@@H]1CCCN1C(=O)[C@H](CCCN/C(N)=N\C(=O)NCCOCCOCCN)NC(=O)[C@@H](N)CCCNC(=N)N)C(=O)N[C@@H](CC(C)C)C(=O)O (H-R[X4]PYIL-OH)

- pKi [2]: 8.82
SMILES: CC(C)C[C@H](NC(=O)[C@H](CCCNC(=N)N)NC(=O)[C@H](Cc1ccc(O)cc1)NC(=O)CCCCCCC(=O)N[C@@H](Cc1ccc(O)cc1)C(=O)N[C@@H](CCCN/C(N)=N/C(=O)NCCCCN)C(=O)N[C@@H](CC(C)C)C(=O)N[C@@H](CCCNC(=N)N)C(=O)N[C@@H](Cc1ccc(O)cc1)C(N)=O)C(=O)N[C@@H](CCCNC(=N)N)C(=O)N[C@@H](Cc1ccc(O)cc1)C(N)=O (I: Y[X2]LRY-NH2 / II: YRLRY-NH2; linker I:N-II:N via Suberoyl)

SMILES: CC(C)C[C@H](NC(=O)[C@H](CO)NC(=O)[C@H](Cc1c[nH]c2ccccc12)NC(=O)[C@H](Cc1ccc(O)cc1)NC(=O)[C@@H](N)CCC(=O)O)C(=O)N[C@@H](C)C(=O)N[C@@H](C)C(=O)N1CCC[C@H]1C(=O)N[C@@H](CCC(N)=O)C(=O)N[C@@H](CCCN/C(N)=N\C(=O)NCCCCN)C(=O)N[C@@H](Cc1ccccc1)C(N)=O.O=C(O)C(F)(F)F.O=C(O)C(F)(F)F.O=C(O)C(F)(F)F (H-EYWSLAAPQ[X7]F-NH2)
- Stability [3]: Stable
- pKi [4]: 7.57

SMILES: CCC(=O)NCCCCNC(=O)/N=C(/N)NCCC[C@H](NC(=O)[C@H](CCC(N)=O)NC(=O)[C@@H]1CCCN1C(=O)[C@H](C)NC(=O)[C@H](C)NC(=O)[C@H](CC(C)C)NC(=O)[C@H](CO)NC(=O)[C@H](Cc1c[nH]c2ccccc12)NC(=O)[C@H](Cc1ccc(O)cc1)NC(=O)[C@@H](N)CCC(=O)O)C(=O)N[C@@H](Cc1ccccc1)C(N)=O.O=C(O)C(F)(F)F.O=C(O)C(F)(F)F (H-EYWSLAAPQ[X6]F-NH2)
- Stability [3]: Stable
- pKi [4]: 7.39

- pKi [2]: 8.44
SMILES: CCC(=O)NCCCCNC(=O)/N=C(\N)NCCC[C@H](NC(=O)[C@H](Cc1ccc(O)cc1)NC(=O)CCCCCCC(=O)N[C@@H](Cc1ccc(O)cc1)C(=O)N[C@@H](CCCNC(=N)N)C(=O)N[C@@H](CC(C)C)C(=O)N[C@@H](CCCNC(=N)N)C(=O)N[C@@H](Cc1ccc(O)cc1)C(N)=O)C(=O)N[C@@H](CC(C)C)C(=O)N[C@@H](CCCNC(=N)N)C(=O)N[C@@H](Cc1ccc(O)cc1)C(N)=O (I: Y[X1]LRY-NH2 / II: YRLRY-NH2; linker I:N-II:N via Suberoyl)

- metabolised at 2 h, 50 µM [5]: < 5.5%
SMILES: CC[C@H](C)[C@H](NC(=O)[C@H](Cc1ccc(O)cc1)NC(=O)[C@@H]1CCCN1C(=O)[C@H](CCCNC(=N)N)NC(=O)[C@@H](N)CCCNC(=N)N)C(=O)N[C@@H](CC(C)C)C(=O)O

SMILES: CC[C@H](C)[C@H](NC(=O)[C@H](Cc1ccc(O)cc1)NC(=O)[C@@H](NC(=O)[C@H](CCCN/C(N)=N/C(=O)NCCCCN)NC(=O)[C@@H](N)CC(=O)O)C(C)C)C(=O)N[C@@H](Cc1cnc[nH]1)C(=O)N1CCC[C@H]1C(=O)N[C@@H](Cc1ccccc1)C(=O)O.O=C(O)C(F)(F)F.O=C(O)C(F)(F)F.O=C(O)C(F)(F)F.O=C(O)C(F)(F)F (H-D[X2]VYIHPF-OH)
- Stability [3]: Stable
- pEC50 [6]: 8.85
- pIC50 [7]: 8.21
- pKi [7]: 8.68

- metabolised at 2 h, 50 µM [8]: < 5.5%
SMILES: CCC(=O)NCCOCCOCCNC(=O)/N=C(\N)NCCC[C@H](NC(=O)[C@@H](N)CC(=O)O)C(=O)N[C@H](C(=O)N[C@@H](Cc1ccc(O)cc1)C(=O)N[C@H](C(=O)N[C@@H](Cc1cnc[nH]1)C(=O)N1CCC[C@H]1C(=O)N[C@@H](Cc1ccccc1)C(=O)O)[C@@H](C)CC)C(C)C
